Results from ChEMBL document CHEMBL1137141, “Synthesis of new coumarin 3-(N-aryl) sulfonamides and their anticancer activity” (2004).

Experiments:
Assay type in all cases: functional
DLD-1 = test: Concentration required to inhibit growth of DLD-1 cells by 50% after 96h of treatment; conditions: Homo sapiens, DLD-1, 96 h
Summary of the method: (§1)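 Cells (1 × 10⁵) were plated in 6-well dishes. Test agents were added 24 h later at five concentrations over a 2-log span (1–100 µM) and left on continuously for 96 h. Viable cells were counted by trypan blue exclusion on a hemacytometer and expressed as a percentage of DMSO-treated wells. GI50 was read from dose–response curves of % cells versus concentration.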

BT-20 = test: Concentration required to inhibit growth of BT20 cells by 50% after 96h of treatment; conditions: Homo sapiens, BT-20, 96 h; summary of the method: as §1
NCI-H157 = test: Concentration required to inhibit growth of H157 cells by 50% after 96h of treatment; conditions: Homo sapiens, NCI-H157, 96 h; summary of the method: as §1
DU-145 = test: Concentration required to inhibit growth of DU145 cells by 50% after 96h of treatment; conditions: Homo sapiens, DU-145, 96 h; summary of the method: as §1
K562 = test: Concentration required to inhibit growth of K562 cells by 50% after 96h of treatment; conditions: Homo sapiens, K562, 96 h; summary of the method: as §1

SMILES | GI50 (DLD-1) [µM] | GI50 (BT-20) [µM] | GI50 (NCI-H157) [µM] | GI50 (DU-145) [µM] | GI50 (K562) [µM]
COc1ccc(NS(=O)(=O)c2cc3cc(Cl)ccc3oc2=O)cc1O | 82 | 65 | 76 | 42 | 51
CCOc1cccc2cc(S(=O)(=O)Nc3ccc(OC)cc3)c(=O)oc12 | 78 | 52 | 74 | 57 | 48
COc1ccc2oc(=O)c(S(=O)(=O)Nc3ccc(Br)cc3)cc2c1 | 38 | 18 | 32 | 25 | 27
O=c1oc2c(Br)cccc2cc1S(=O)(=O)Nc1ccc(Br)cc1 | 14 | 12 | 15 | 12 | 16
CCOc1cccc2cc(S(=O)(=O)Nc3ccc(F)c(N)c3)c(=O)oc12 | 80 | 54 | 72 | 48 | 42
O=c1oc2c(Cl)cccc2cc1S(=O)(=O)Nc1ccc(Br)cc1 | 18 | 17 | 16 | 14 | 11
COc1ccc2oc(=O)c(S(=O)(=O)Nc3ccc(F)c(N)c3)cc2c1 | 92 | 68 | 78 | 56 | 44
COc1ccc(NS(=O)(=O)c2cc3cc(Cl)ccc3oc2=O)cc1 | 32 | 27 | 28 | 22 | 23
CCOc1cccc2cc(S(=O)(=O)Nc3ccc(Br)cc3)c(=O)oc12 | 85 | 64 | 74 | 52 | 58
COc1ccc(NS(=O)(=O)c2cc3cccc(Br)c3oc2=O)cc1 | 20 | 16 | 18 | 15 | 14
